ChEMBL document CHEMBL4706565, “Anti-glioma effects of 2-aminothiophene-3-carboxamide derivatives, ANO1 channel blockers” (Eur J Med Chem, 2020)
Calls of active or inactive are those of the source. No cut-off for these calls is given here.

Legend:
[1] = test system: U-251; assay: Antiproliferative activity against human U251 cells overexpressing ANO1 assessed as reduction in cell viability measured after 72 hrs by Celltiter-glo assay; assay type: functional
Outline: (§1)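 5.0×10^3 cells/well seeded, overnight, then compounds added as 1:4 serial dilutions in DMSO; viability read after 72 h with CellTiter-Glo luminescence. GI50 from fitted dose-response curves; triplicate wells, SD from three independent experiments. DMEM for U251 and U138, MEM for U87MG, both with 10% FBS and pen/strep, 37 °C, 5% CO2.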

[2] = Antiproliferative activity against mouse primary astrocytes assessed as reduction in cell viability measured after 72 hrs by Celltiter-Glo luminescent assay; assay type: cell-based, Astrocyte
Outline: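 Primary astrocytes isolated from adult mouse brain by a previously reported method. 5.0×10^3 cells/well, compound as 1:4 serial DMSO dilutions, CellTiter-Glo viability at 72 h.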

[3] = biological target: T1, Anoctamin-1 (Homo sapiens) (UniProt Q5XXA6); assay: Inhibition of ANO1 in human U251 cells assessed as inhibition of channel current at 10 uM by patch clamp electrophysiology assay; assay type: cell-based; details: U-251
T1 sequence (whole entry): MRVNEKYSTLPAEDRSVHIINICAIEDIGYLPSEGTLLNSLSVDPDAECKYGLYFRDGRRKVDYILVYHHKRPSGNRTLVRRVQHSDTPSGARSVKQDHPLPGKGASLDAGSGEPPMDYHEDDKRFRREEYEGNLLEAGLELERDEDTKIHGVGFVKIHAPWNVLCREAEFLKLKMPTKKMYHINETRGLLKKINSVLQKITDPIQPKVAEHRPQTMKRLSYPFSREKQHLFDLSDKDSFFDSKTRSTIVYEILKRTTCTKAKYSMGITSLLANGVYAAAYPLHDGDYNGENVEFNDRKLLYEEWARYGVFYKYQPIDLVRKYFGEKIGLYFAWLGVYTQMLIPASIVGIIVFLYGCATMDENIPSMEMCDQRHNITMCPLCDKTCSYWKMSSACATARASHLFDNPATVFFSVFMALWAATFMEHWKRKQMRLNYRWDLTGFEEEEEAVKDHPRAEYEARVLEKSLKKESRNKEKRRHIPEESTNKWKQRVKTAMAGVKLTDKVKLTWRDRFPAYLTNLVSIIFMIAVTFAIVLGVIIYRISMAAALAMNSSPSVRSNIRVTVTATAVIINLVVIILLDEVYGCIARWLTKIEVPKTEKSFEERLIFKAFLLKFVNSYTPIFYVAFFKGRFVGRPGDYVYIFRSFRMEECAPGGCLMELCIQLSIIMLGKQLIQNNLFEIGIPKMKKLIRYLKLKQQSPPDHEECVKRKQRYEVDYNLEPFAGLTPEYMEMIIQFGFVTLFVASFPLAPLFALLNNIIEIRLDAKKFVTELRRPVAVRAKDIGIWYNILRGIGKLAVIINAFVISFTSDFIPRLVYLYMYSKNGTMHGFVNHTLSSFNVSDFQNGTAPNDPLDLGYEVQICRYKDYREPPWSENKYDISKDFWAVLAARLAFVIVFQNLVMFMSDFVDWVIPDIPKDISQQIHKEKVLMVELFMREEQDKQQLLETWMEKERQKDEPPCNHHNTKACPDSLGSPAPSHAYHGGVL
Outline: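 Endogenous ANO1 currents recorded by whole-cell patch clamp in U251 cells, room temperature. 1 s ramps from +80 to -80 mV, holding potential -10 mV. CsCl-based pipette with Ca-EGTA-NMDG (pH 7.3) and NaCl-based bath (pH 7.3).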

[4] = biological target: T2, Protein tweety homolog 1 (Mus musculus) (UniProt Q9D3A9); assay: Inhibition of GFP-fused mouse TTYH1 channel expressed in HEK293A cells assessed as inhibition of channel current amplitude at 1 to 10 uM at membrane potential of +80 mV by patch clamp electrophysiology assay; assay type: cell-based; details: HEK293-A, dose 1-10 µM
T2 sequence (whole entry): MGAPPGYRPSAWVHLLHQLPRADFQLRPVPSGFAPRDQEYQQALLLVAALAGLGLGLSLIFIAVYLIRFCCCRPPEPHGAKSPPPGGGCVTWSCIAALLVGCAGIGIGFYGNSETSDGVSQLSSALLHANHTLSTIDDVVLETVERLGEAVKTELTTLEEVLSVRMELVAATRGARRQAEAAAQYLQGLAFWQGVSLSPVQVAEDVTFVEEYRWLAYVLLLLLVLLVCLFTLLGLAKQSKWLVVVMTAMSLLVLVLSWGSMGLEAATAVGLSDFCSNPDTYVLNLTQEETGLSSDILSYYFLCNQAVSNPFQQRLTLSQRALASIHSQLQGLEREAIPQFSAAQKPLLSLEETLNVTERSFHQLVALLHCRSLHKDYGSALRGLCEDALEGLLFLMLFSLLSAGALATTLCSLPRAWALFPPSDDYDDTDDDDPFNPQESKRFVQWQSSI
Outline: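 Whole-cell recording at room temperature in HEK293A cells transfected with GFP-mANO1, GFP-mANO2 or GFP-mTTYH1. 1 s ramps from +80 to -80 mV, holding potential -10 mV. For ANO1/ANO2: pipette CsCl 146 mM with Ca-EGTA-NMDG, pH 7.3; bath NaCl-based, pH 7.3. For TTYH1: Tris-aspartate pipette (pH 7.2) and Tris-HCl bath (pH 7.4), with […] and BaCl2 added to block K+ channels, and hypotonic (220 mOsm/kg) bath. Washout recordings assessed reversibility.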

[5] = biological target: T1, Anoctamin-1 (Homo sapiens); assay: Induction of ANO1 degradation in human U251 cells at 10 uM preincubated with compound for 6 hrs followed by treatment with proteasome inhibitor, MG132 for 18 hrs by western blot analysis; assay type: cell-based; details: U-251, time 24.0 hrs
Outline: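 U251 cells (5×10^5) treated with 10 μM inhibitor for 24 h. Alternatively, treated 6 h with 10 μM inhibitor, then MG132 (20 μM, a proteasome inhibitor) for a further 18 h. NP40 lysates immunoblotted for ANO1, β-actin as loading control; band densitometry.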

[6] = test system: U-87 MG; assay: Antiproliferative activity against human U87MG cells overexpressing ANO1 assessed as reduction in cell viability measured after 72 hrs by Celltiter-glo assay; assay type: functional, U-87MG ATCC; outline: as §1
[7] = test system: U-251; assay: Inhibition of cell invasion in human U251 cells at 10 uM incubated for 48 hrs by Boyden chamber method; assay type: functional
Outline: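 Boyden chamber invasion: U251 cells serum-starved 24 h, then 2.5×10^5 cells seeded in 8-μm ECMatrix-coated transwells. Treated with compound at 1 or 10 μM for 48 h at 37 °C. Invasion ratio from relative fluorescence.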

[8] = test system: U-251; assay: Inhibition of cell migration in human U251 cells at 5 uM incubated for 18 hrs by wound healing assay; assay type: functional, cell-based
Outline: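 U251 monolayer, 2.0×10^5 cells/well, plated overnight, then scratched and washed with PBS. Incubated 18 h in complete medium with compound (1, 5 or 10 μM). Wound area imaged before and after incubation; migration ratio taken from migrated area. One-way ANOVA.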

[9] = biological target: T3, Anoctamin-1 (Homo sapiens, UniProt Q5XXA6); assay: Inhibition of human ANO1 channel expressed in HEK293 cells incubated for 10 mins by FLIPR assay; assay type: cell-based
T3 sequence (Q5XXA6 whole entry): T1 sequence (whole entry)
Outline: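 HEK293 cells expressing human ANO1, 50,000 cells/well, plated overnight. Loaded with FLIPR Red membrane-potential dye in HEPES-buffered saline (pH 7.4) for 40-60 min at room temperature. Compound added for 10 min at room temperature, final DMSO 0.5%.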

GI50 [1] [µM]	inhibition [3] [%]	inhibition [4]	Activity [5]	GI50 [6] [µM]	IC50 [9] [µM]	Structure (SMILES)	GI50 at 72 h [2] [µM]	inhibition at 10 µM [7] [%]	inhibition [8]	inhibition [7]
12.6	40	inactive	inactive	31.5	3.1	CC(C)(C)C(=O)Nc1sc2c(c1C(N)=O)CCC(C(C)(C)C)C2 (stereo not drawn)	94.8	90	Active	
12	60	inactive	inactive	23.8	2.36	NC(=O)c1c(NC(=S)NC(=O)c2ccc(Cl)cc2)sc2c1CCC2	45.1		Active	Active
